# Assay results reported in ChEMBL document CHEMBL1124374, “Enkephalinase inhibitors. 1. 2,4-Dibenzylglutaric acid derivatives” (J Med Chem, 1989).
# Calls of active or inactive are those of the source.
# Experiments:
# Mus musculus [1] = experiment: Antinociceptive effect was determined by mouse hot plate assay after sc administration of the compound; assay type: functional
# Procedure, shortened: (§1)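 Male CF1 mice (18–23 g) dosed icv or sc; 15 min later placed singly on a copper hot plate held at 55 °C. Latency to jump recorded, cutoff 240 s. MED = minimum effective dose. ED200 = dose doubling jump latency.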
# Neprilysin [2] = target: T1, Neprilysin (Rattus norvegicus, UniProt P07861); experiment: Inhibition of enkephalinase activity in synaptic membranes prepared from rat striatum; assay type: cell membranes
# T1 sequence (P07861 whole entry): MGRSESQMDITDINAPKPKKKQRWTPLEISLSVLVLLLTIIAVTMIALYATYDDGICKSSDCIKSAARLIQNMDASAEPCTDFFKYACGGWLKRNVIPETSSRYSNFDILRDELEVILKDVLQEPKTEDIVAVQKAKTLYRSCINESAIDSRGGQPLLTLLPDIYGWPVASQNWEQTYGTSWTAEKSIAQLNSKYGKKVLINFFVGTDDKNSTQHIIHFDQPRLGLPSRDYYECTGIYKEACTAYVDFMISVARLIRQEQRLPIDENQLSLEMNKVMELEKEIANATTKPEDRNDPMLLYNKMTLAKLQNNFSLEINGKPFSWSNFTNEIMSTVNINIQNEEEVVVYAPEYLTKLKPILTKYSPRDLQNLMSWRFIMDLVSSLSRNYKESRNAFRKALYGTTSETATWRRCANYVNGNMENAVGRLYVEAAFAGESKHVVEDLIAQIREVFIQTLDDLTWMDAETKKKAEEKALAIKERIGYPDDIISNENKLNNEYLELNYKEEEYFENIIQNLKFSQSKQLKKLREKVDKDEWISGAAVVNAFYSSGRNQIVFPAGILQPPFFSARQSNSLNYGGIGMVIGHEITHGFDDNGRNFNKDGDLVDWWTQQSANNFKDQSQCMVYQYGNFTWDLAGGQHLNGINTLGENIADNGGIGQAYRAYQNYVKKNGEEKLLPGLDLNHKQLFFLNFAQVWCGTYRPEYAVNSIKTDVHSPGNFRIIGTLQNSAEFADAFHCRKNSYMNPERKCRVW
# [3] = target: T2, Aminopeptidase N (Sus scrofa) (UniProt P15145); experiment: Inhibition of aminopeptidase; IA is inactive
# T2 sequence (whole entry): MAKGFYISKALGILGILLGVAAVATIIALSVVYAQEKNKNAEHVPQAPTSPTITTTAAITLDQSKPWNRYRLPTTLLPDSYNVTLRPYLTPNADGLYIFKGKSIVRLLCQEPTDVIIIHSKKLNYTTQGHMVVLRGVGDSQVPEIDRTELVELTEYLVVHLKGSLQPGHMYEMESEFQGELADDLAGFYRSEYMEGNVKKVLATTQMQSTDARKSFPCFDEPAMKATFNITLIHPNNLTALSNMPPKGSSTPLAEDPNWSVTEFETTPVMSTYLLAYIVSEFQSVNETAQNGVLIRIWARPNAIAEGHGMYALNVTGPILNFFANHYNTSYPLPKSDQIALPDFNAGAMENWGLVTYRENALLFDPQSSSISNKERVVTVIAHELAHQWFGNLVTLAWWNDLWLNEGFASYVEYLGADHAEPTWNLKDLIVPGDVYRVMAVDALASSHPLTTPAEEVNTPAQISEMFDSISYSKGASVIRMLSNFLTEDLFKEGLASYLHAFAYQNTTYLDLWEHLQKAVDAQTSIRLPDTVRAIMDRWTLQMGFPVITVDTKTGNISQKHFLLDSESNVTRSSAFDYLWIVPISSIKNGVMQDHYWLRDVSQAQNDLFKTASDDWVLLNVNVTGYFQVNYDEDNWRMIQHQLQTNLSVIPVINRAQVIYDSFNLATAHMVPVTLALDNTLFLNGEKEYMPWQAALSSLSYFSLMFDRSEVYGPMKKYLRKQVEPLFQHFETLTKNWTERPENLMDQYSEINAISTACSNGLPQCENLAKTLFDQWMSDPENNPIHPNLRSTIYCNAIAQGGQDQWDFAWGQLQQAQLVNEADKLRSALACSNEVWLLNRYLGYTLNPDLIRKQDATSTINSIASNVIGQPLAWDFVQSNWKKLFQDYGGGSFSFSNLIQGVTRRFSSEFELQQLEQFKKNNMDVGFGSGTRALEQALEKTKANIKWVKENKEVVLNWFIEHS
# Procedure, shortened: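 Kidney cortex membranes (75 μg protein) incubated 15 min at 37 °C in 50 mM Tris, pH 7.4, with 0.8 mM L-leucine p-nitroanilide (final). Reaction stopped with TCA, tubes centrifuged, p-nitroaniline read as OD at 410 nm.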
# [4] = target: Mu-type opioid receptor (Mus musculus) (UniProt P42866); experiment: Ability to displace tritium-labeled naloxone at opioid receptor, at 10 uM concentration
# Neprilysin [5] = target: T3, Neprilysin (Oryctolagus cuniculus, UniProt P08049); experiment: Inhibition of enkephalinase activity in membranes prepared from rabbit
# T3 sequence (P08049 whole entry): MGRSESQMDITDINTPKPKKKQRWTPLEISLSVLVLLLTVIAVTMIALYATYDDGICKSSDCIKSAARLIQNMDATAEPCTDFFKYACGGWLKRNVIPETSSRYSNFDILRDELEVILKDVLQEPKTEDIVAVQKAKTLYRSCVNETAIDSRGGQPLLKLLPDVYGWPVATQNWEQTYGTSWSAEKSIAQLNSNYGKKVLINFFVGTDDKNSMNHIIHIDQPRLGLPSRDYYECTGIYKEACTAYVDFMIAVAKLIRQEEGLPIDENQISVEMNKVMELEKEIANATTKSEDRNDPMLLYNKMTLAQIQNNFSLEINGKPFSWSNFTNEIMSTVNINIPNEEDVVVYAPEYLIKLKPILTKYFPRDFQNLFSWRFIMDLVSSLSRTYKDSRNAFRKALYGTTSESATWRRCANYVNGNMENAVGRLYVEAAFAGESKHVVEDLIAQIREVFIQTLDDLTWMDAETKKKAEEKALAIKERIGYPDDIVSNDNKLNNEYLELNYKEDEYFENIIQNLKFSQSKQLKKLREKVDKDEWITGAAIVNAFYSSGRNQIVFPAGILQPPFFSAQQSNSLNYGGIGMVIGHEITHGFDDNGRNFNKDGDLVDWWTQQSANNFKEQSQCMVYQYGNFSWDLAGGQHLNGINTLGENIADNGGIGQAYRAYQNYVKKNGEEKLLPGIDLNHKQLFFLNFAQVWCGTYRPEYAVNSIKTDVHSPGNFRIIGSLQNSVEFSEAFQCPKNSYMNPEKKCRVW
# Procedure, shortened: (§2)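 Rabbit protease 24.11 (15 ng protein) incubated 10 min at 37 °C with [Tyr-3H]Leu-enkephalin plus unlabeled Leu-enkephalin (1 μM final) in 50 mM Tris-HCl, pH 6.5. Stopped with TFA. Tyr-Gly-Gly product separated from substrate by C4 reverse-phase HPLC (isocratic, 0.09% TFA/acetonitrile). Fractions counted by scintillation.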
# Mus musculus [6] = experiment: Doubling of hotplate jump-latency activity in mouse after subcutaneous administration is determined; assay type: functional; procedure, shortened: as §1
# Mus musculus [7] = experiment: Stretching activity in male CF-1 mice, after the intra peritoneal administration of acetic acid and subcutaneous administration of compound; assay type: functional
# Procedure, shortened: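 Male CF-1 mice (18–22 g), twelve per dose of agent or vehicle, dosed sc 15 min before ip 3% aqueous acetic acid at 10 mL/kg. Five minutes after irritant, stretching episodes counted over 10 min. ED50 derived from these counts.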
# Mus musculus [8] = experiment: Tail-flick latency observed in CF-1 mice after the administration (3 mg/kg) followed by icv administration of DAEM ([D-Ala2,Met5]enkephalin); assay type: functional
# Procedure, shortened: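 Male CF-1 mice (20–22 g) given test agent or vehicle sc, then immediately DAEM (1 μg) or vehicle icv. Tail-flick latency read 30 min later, cutoff 10 s; n = 10 per group.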
# Mus musculus [9] = experiment: Hot-plate jump-latency activity in mouse 15 minutes after subcutaneous administration; assay type: functional; conditions: sc, 0.25 h, read-out: MED; procedure, shortened: as §1
# Mus musculus [10] = experiment: Doubling of hotplate jump-latency activity in mouse after subcutaneous administration of the compound; assay type: functional
# Procedure, shortened: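 Male CF1 mice (18–23 g) dosed sc; 15 min later placed singly on copper hot plate held at 55 °C. Latency to jump off recorded, cutoff 240 s. ED200 is the dose doubling jump latency.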
# Mus musculus [11] = experiment: Doubling of hotplate jump-latency activity in mouse after intra cerebro ventricular administration of the compound; assay type: functional; procedure, shortened: as §1
# Opioid receptor = experiment: Ability to displace tritium-labeled naloxone at opiate receptors, at 10 uM concentration
# Mus musculus [12] = experiment: Tail-flick latency observed in CF-1 mice after the administration (30 mg/kg) followed by icv administration of DAEM ([D-Ala2,Met5]enkephalin); assay type: functional
# Procedure, shortened: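 Male CF-1 mice (20–22 g) given test agent or vehicle sc, followed immediately by icv DAEM (1 μg) or vehicle. Tail-flick latency measured 30 min later, cutoff 10 s, n = 10.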
# Neprilysin [13] = target: T3, Neprilysin; experiment: Inhibitory activity against Enkephalinase from rabbit using method 2 is determined.; procedure, shortened: as §2
# Sequence of Mu-type opioid receptor (Mus musculus) (P42866 whole entry): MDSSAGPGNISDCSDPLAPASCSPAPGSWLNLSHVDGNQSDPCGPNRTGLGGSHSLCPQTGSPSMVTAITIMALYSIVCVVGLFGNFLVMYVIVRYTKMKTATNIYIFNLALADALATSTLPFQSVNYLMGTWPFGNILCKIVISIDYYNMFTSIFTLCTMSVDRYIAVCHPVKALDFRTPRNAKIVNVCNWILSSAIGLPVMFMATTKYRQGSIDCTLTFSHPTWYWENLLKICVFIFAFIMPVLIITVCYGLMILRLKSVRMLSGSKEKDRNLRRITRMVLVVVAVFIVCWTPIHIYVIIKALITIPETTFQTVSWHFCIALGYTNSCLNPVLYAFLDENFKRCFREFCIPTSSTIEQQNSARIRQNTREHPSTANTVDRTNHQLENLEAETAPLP
IC50 (Neprilysin [2]) [nM],Structure (SMILES),ED200 (Mus musculus [6]) [mg/kg],ED50 (Mus musculus [7]; sc) [mg/kg],minimal effective dose (Mus musculus [9]) [mg/kg],ED200 (Mus musculus [11]) [µg],other results
12,O=C(NCc1ccc(O)c(O)c1)C(CS)Cc1ccccc1 (stereo unspecified),15,–,–,–,inhibition (Opioid receptor): 15%; ED50 (Mus musculus [7]): 5 mg/kg
8,O=C(O)CCNC(=O)[C@H](Cc1ccccc1)C[C@@H](Cc1ccccc1)C(=O)O,–,–,> 30,15,Reaction time (Mus musculus [12]): 8.6 s; IC50 (Neprilysin [13]): 5 nM

# The next lines start with the compound.
Structure (SMILES),IC50 (Neprilysin [2]) [nM],ED200 (Mus musculus [6]) [mg/kg],ED50 (Mus musculus [7]; sc) [mg/kg],minimal effective dose (Mus musculus [9]) [mg/kg],ED200 (Mus musculus [11]) [µg],other results
O=C([O-])[C@H](Cc1ccccc1)C[C@@H](Cc1ccccc1)C(=O)NCc1ccc(O)c(O)c1.[Na+],20,–,–,–,–,ED200 (Mus musculus [1]): >100 mg/kg
COc1cc(CNC(=O)C(CS)Cc2ccccc2)ccc1O (stereo unspecified),–,6,5.5,–,–,inhibition [3]: inactive; inhibition [4]: 30%; IC50 (Neprilysin [5]): 9 nM
O=C(O)CNC(=O)C(CS)Cc1ccccc1 (stereo unspecified) [THIORPHAN],–,–,38,100,75,Reaction time (Mus musculus [8]): 7.5 s; ED200 (Mus musculus [10]): >100 mg/kg
